Lipid droplet = modulators of hepatic lipid droplet formation | AML12 mouse hepatocytes, oleate lipid droplets, BODIPY imaging | inhibition, % at 6.5 µM | hit rate 0.4% among 240,000;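 active means lipid droplet intensity inhibited by at least 50%, with more than 500 cells counted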
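Material – AML12 mouse liver cells · Also added – oleate loading, 100 µM · Compound dosing – 6.5 µM single-point dosing · Times – overnight treatment with compound plus oleate · Measured by – fluorescence imaging, 20x objective, two fields per well · Read-out – percent inhibition of filter-corrected integrated lipid droplet intensity per well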
ANO1 block = mouse TMEM16A channel inhibition, primary screen; Q8BHY3; HEK293 TMEM16A/YFP iodide influx fluorescence, ionomycin; normalized B-score (activity score, 25-100; higher = stronger inhibition) at 10 µM; hit rate 1.2% among 310,000;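 active means ratio plate-corrected score three or more library SD toward inhibition, starting fluorescence score within five deviations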;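 further: score derived from kinetic fluorescence span divided by baseline fluorescence per well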
Target sequence (Q8BHY3 whole entry, looked up): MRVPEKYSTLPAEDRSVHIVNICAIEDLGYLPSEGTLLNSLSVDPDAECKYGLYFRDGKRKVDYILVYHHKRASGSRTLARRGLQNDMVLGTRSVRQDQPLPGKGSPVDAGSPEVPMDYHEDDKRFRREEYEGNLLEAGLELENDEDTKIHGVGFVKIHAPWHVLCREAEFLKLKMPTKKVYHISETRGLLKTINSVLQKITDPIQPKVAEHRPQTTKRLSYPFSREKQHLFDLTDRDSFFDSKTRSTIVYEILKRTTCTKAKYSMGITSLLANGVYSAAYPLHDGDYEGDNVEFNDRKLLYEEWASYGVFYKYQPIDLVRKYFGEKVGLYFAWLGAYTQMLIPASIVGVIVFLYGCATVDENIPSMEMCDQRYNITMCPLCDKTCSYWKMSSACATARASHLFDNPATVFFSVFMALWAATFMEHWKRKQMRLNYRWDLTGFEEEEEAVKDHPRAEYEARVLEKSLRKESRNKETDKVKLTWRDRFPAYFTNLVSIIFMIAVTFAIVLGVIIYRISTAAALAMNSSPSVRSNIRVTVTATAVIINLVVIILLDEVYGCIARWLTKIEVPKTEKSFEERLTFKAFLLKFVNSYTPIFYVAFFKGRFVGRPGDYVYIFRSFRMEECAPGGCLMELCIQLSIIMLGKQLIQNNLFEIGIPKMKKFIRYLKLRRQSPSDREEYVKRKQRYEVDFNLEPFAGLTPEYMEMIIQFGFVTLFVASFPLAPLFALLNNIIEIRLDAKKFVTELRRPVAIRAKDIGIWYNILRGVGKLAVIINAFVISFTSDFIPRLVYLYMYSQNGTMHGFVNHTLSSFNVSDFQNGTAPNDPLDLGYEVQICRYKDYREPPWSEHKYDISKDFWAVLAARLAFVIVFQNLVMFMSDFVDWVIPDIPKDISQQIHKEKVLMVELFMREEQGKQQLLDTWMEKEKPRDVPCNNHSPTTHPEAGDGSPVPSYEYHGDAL
CHOP UPR activ = apoptotic UPR (CHOP) activation; CHO-CHOP luciferase reporter, luminescence; percent of tunicamycin response over DMSO baseline; activation, % at 10 µM; hit rate 0.34% among 330,000;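 active means at 10 µM dose, activation of 40% or more, normalized to positive control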
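System: CHO-CHOP luciferase reporter cell line; amount: 500 cells/well; buffer or medium: F12 medium containing 10% fetal bovine serum; incubation: 6 h compound exposure at 37 °C after overnight seeding; measured by: luciferase luminescence after 10 min with Steady-Glo reagent; evaluation: % reporter activation, DMSO baseline versus tunicamycin full activation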
CHOP inh = inhibitors of CHOP induction in ER stress response. CHO-K1 CHOP-promoter luciferase, tunicamycin-induced, 15-18 h. inhibition, % at 10 µM. hit rate 3.8% among 220,000. AID 2732;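 active means compounds that reduced the stress-induced luciferase reporter signal by more than about 70% of percent inhibition, limit read from the data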
TMEM16A act = mouse TMEM16A channel activation, primary screen; HEK293 TMEM16A/YFP-H148Q/I152L, iodide quench fluorescence; stronger effect = lower value; B-score at 10 µM; hit rate 0.3% among 340,000;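 active means fluorescence-ratio B-score plate-corrected deviation score at least 3 library SD below zero, with starting fluorescence score within 5 deviations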;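 further: channel opened by trigger with iodide after compound preincubation; score built on the fluorescence ratio of max minus min over baseline; more negative score means more quench and so TMEM16A activation or potentiation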
UPR XBP1 act = adaptive UPR (XBP1) activation; CHO-XBP1 luciferase reporter, IRE1-XBP1 UPR activation, luminescence; percent of tunicamycin response, DMSO as zero; activation, % at 20 µM; hit rate 0.33% among 330,000;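 active means versus positive control, 20 µM dose yields 30% or more activation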
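Material: CHO-XBP1 cells stably carrying IRE1-XBP1-driven luciferase reporter | Medium: F12 with 10% serum | Compound dosing: 20 µM single concentration, DMSO 1% | Incubation: Overnight seeding at 37 °C, 6 h compound treatment at 37 °C | Detection: Steady-Glo luminescence read | Read-out basis: % activation of reporter signal versus tunicamycin and DMSO controls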
CHOP confirm = confirmation of CHOP induction inhibitors. shares compounds with CHOP inh. CHO-CHOP promoter luciferase reporter, tunicamycin-induced, luminescence. inhibition, % at 10 µM. hit rate 45% among 2,100. AID 504437;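 active means mean of three repeat readings of reporter signal inhibition above a set limit, cut at about 70% in these data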
Each line names hits and unclear results; the compound was inactive in the other large screens (follow-up assays come after a bar, where shown). An excerpt weighted towards active compounds, which were near 4.2% of everything screened.

O=C(CSCc1nc2scc(-c3cccs3)c2c(=O)[nH]1)Nc1ccccn1	none (no result: CHOP inh)
Cc1cc(C)cc(NC(=O)CN2CCC(C(=O)c3ccccc3)CC2)c1	none (no result: CHOP inh)
N#Cc1c(Nc2ccccc2)sc(C(=O)C2CC2)c1N	none
N#CC(=C(O)CN1CCN(c2ccccc2F)CC1)c1nc(-c2ccc(Cl)cc2)cs1	none (no result: Lipid droplet, ANO1 block, CHOP UPR activ, CHOP inh, UPR XBP1 act)
CC(C)(C)c1ccc(C(=O)NNC(=O)c2cccc(Br)c2)cc1	CHOP inh 102 | CHOP confirm 94
O=C(Oc1ccc(Br)cc1)c1n[nH]c(=O)c2ccccc12	none
COCCCNC(=O)C(=O)NCC(c1ccco1)N1CCN(c2ccc(OC)cc2)CC1 (stereo not given)	none (no result: CHOP inh)
CCOc1ccc(/C=N/N2C(=O)C(CC(=O)Nc3ccc(F)cc3F)SC2=NC)cc1OC (stereo not given)	CHOP inh 106 (no result: Lipid droplet) | CHOP confirm inactive
Fc1ccc(-n2nnnc2-c2cnc(-c3cccs3)nc2C(F)(F)F)cc1	CHOP inh 105 (no result: Lipid droplet) | CHOP confirm 121
O=c1ccc2ccc(OCCOc3cccc(Cl)c3)cc2o1	none (no result: CHOP inh)
CCOc1ccc(OCCSc2nc3ccccc3[nH]2)cc1	none
O=C1NC[C@@H](Cc2cccc3ccccc23)N(CCc2cc(C(F)(F)F)cc(C(F)(F)F)c2)C1=O	CHOP inh 97 | CHOP confirm 133
Cc1ccccc1N1C(=O)c2sc3nc4c(c(=O)n3c2C1=O)CCC4	CHOP inh 106 (no result: Lipid droplet) | CHOP confirm inactive
N#CCN(CC#N)C(=O)C1c2ccccc2Oc2ccccc21	none (no result: CHOP inh)
CCc1ccc(OCc2nnc(SCC(=O)Nc3cccc(C(=O)N4CCOCC4)c3)o2)cc1	none
CCOc1ccccc1N(CC(=O)NCc1ccco1)C(=O)CCC(=O)Nc1nccs1	none (no result: CHOP inh)
Cc1oc2c(C)c(O)ccc2c(=O)c1-c1cnn(-c2ccccc2)c1	CHOP inh 104 (no result: Lipid droplet) | CHOP confirm inactive
CCOC(=O)CN1C(=O)C(Sc2n[nH]c(-c3ccccc3)n2)CCc2ccccc21 (stereo not given)	none (no result: Lipid droplet)
Cc1cccc(N2CCN(C(=O)c3c(C)nn(Cc4ccccc4Cl)c3C)CC2)c1C	CHOP inh 103 | CHOP confirm 86
COc1cc(CN(C)C(=O)C2CCN(S(=O)(=O)c3cccs3)CC2)ccc1OC(F)F	none (no result: Lipid droplet, ANO1 block, CHOP UPR activ, CHOP inh, UPR XBP1 act)
CC(/C=C/c1ccc(N(C)C)cc1)=N\N=C1\NC(=O)CC(C(=O)Nc2ccccc2)S1 (stereo not given)	none
Cc1nc([N+](=O)[O-])c(Br)n1Cc1ccc(Cl)c(Cl)c1	CHOP inh 105 (no result: ANO1 block, CHOP UPR activ, UPR XBP1 act) | CHOP confirm inactive
CCN(c1ccccc1)c1nc(=O)c2cccnc2s1	none
CC(=O)Oc1oc(-c2ccccc2)nc1/C=N/c1ccccn1	CHOP inh 101 (no result: Lipid droplet) | CHOP confirm inactive
O=S(=O)(Nc1ccc(N2CCCCC2)cc1)c1ccc(F)c(F)c1	CHOP inh 100 | CHOP confirm inactive
COc1ccc(C2(C)NC(=O)N(CC(=O)Nc3ccc(Br)c(C)c3)C2=O)cc1OC (stereo not given)	none (no result: CHOP inh)
Cc1cccc(C)c1NC(=S)Nc1ccc(Cl)c(Cl)c1	none
O=C(Nc1ccccn1)c1cc(-c2cccnc2)nc2ccc(Br)cc12	CHOP inh 103 | CHOP confirm inactive
Cc1cccn2cc(-c3ccc(S(=O)(=O)N4CCCCC4)cc3)nc12	none
COC(=O)C1=C(O)/C(=C\c2ccc(CNC(=O)C(=O)Nc3ccc(C)cc3)o2)N=C1C	none (no result: Lipid droplet)
Cc1nc(Nc2ccccc2Br)c2nnn(Cc3ccccc3)c2n1	none (no result: CHOP inh)
Cc1nc2ccccn2c1C(=O)CSc1cccc(Cl)c1	none
O=C1N=c2ccc(Br)cc2=C1c1sc(=O)[nH]c1O	none (no result: CHOP inh, TMEM16A act)
CCOC(=O)c1nnn(-c2nonc2N)c1C	none
COc1ccc2nc(C)cc(SCC(=O)N/N=C/c3ccc(O)c(O)c3)c2c1	none
COc1ccc(Cl)cc1NC(=O)CSc1sc2c(O)cc(=O)[nH]c2c1C#N	none (no result: CHOP inh)
Cn1nnnc1SCC(=O)NC1CCCC1	none (no result: CHOP inh)
OC(CN1CCN(c2cccc(C(F)(F)F)c2)CC1)c1c[nH]c2ccccc12 (stereo not given)	CHOP inh 97 (no result: Lipid droplet) | CHOP confirm inactive
CCCCOC(=O)c1ccc(NC(=O)c2ccoc2C)cc1	CHOP inh 101 | CHOP confirm inactive
CCOc1cccc(N2C(=O)CC(NNC(=O)c3ccc(Br)o3)C2=O)c1 (stereo not given)	none
CCOC(=O)C1CCCN(C(=O)/C=C/c2ccccc2[N+](=O)[O-])C1 (stereo not given)	none
Cc1nc(SCC(=O)Nc2ccc(F)cc2)c2oc3ccccc3c2n1	CHOP inh 106 | CHOP confirm inactive
Cc1ccc(C2=CC(c3ccc(N(C)C)cc3)n3nnnc3N2)cc1 (stereo not given)	CHOP inh 100 (no result: Lipid droplet) | CHOP confirm inactive
Cc1cc(C(=O)N2CCN(c3ncccn3)CC2)nn1C	none
Cc1nnc(Sc2cc(NCCO)c([N+](=O)[O-])c3nonc23)s1	CHOP inh 98 (no result: ANO1 block, CHOP UPR activ, UPR XBP1 act) | CHOP confirm inactive
Cc1nnc(NC(=O)c2cccc(F)c2)s1	none (no result: Lipid droplet)
CCCOc1ccc(N2C(=O)CC(NNC(=O)c3ccc(COc4ccccc4)o3)C2=O)cc1 (stereo not given)	CHOP inh 102 | CHOP confirm inactive
O=C(Nc1cccc(Cl)c1)c1cc(S(=O)(=O)N2CCOCC2)cs1	none (no result: CHOP inh)
Cc1cc2nc3n(c2cc1C)CC1CC(C(=O)NCc2cccc(Br)c2)N(C)C31 (stereo not given)	none (no result: Lipid droplet, CHOP inh)
C=CCOC(=O)C1=C(C)NC(SCC(=O)Nc2nccs2)=C(C#N)C1c1ccc(Cl)cc1 (stereo not given)	CHOP inh 106 (no result: Lipid droplet) | CHOP confirm 132
C=CCn1c(COc2ccccc2)nnc1SC(C)C(=O)N/N=C/c1cc(Cl)ccc1O (stereo not given)	CHOP inh 97 | CHOP confirm 128
CC1CN(S(=O)(=O)c2ccc(C(=O)Nc3nnc(-c4ccccn4)o3)cc2)CC(C)O1 (stereo not given)	none
CCCCOc1ccc(S(=O)(=O)NNC(=O)C2Cc3c(ccc4ccccc34)O2)cc1 (stereo not given)	CHOP inh 98 | CHOP confirm inactive
Clc1ccc2c(N/N=C/c3cccc(Br)c3)ccnc2c1	CHOP inh 105 (no result: CHOP UPR activ, UPR XBP1 act) | CHOP confirm inactive

Screening data (PubChem)
